Assays:
Assay type in all cases: functional
K562 = experiment: Growth inhibition of human K562 cells after 48 hrs by sulforhodamine B assay; settings: K562, 48 h
HCT-15 = experiment: Growth inhibition of human HCT15 cells after 48 hrs by sulforhodamine B assay; settings: HCT-15, 48 h
RPMI-8226 = experiment: Growth inhibition of human RPMI8226 cells after 48 hrs by sulforhodamine B assay; settings: RPMI-8226, 48 h
KM12 = experiment: Growth inhibition of human KM12 cells after 48 hrs by sulforhodamine B assay; settings: KM12, 48 h
[1] = Growth inhibition of human Hs 578T cells after 48 hrs by sulforhodamine B assay
UO-31 = experiment: Growth inhibition of human UO31 cells after 48 hrs by sulforhodamine B assay; settings: UO-31, 48 h
CCRF-CEM = experiment: Growth inhibition of human CCRF-CEM cells after 48 hrs by sulforhodamine B assay
OVCAR-5 = experiment: Growth inhibition of human OVCAR5 cells after 48 hrs by sulforhodamine B assay; settings: OVCAR-5, 48 h
A549 = experiment: Growth inhibition of human A549 cells after 48 hrs by sulforhodamine B assay; settings: A549, 48 h
SF-295 = experiment: Growth inhibition of human SF295 cells after 48 hrs by sulforhodamine B assay; settings: SF-295, 48 h
NCI-H322M = experiment: Growth inhibition of human NCI-H322M cells after 48 hrs by sulforhodamine B assay
NCI-H522 = experiment: Growth inhibition of human NCI-H522 cells after 48 hrs by sulforhodamine B assay; settings: NCI-H522, 48 h
NCI-H23 = experiment: Growth inhibition of human NCI-H23 cells after 48 hrs by sulforhodamine B assay; settings: NCI-H23, 48 h
NCI-H226 = experiment: Growth inhibition of human NCI-H226 cells after 48 hrs by sulforhodamine B assay; settings: NCI-H226, 48 h
U-251 = experiment: Growth inhibition of human U251 cells after 48 hrs by sulforhodamine B assay; settings: U-251, 48 h
HL-60(TB) = experiment: Growth inhibition of human HL-60(TB) cells after 48 hrs by sulforhodamine B assay; settings: HL-60, 48 h
How it was run: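 Run in the NCI 60 cell-line screen as the full 5-dose assay that follows initial single-dose testing; GI50 is read from the dose series.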

NCI-H460 = experiment: Growth inhibition of human NCI-H460 cells after 48 hrs by sulforhodamine B assay; settings: NCI-H460, 48 h
ACHN = experiment: Growth inhibition of human ACHN cells after 48 hrs by sulforhodamine B assay
SF-268 = experiment: Growth inhibition of human SF268 cells after 48 hrs by sulforhodamine B assay; settings: SF-268, 48 h
HOP-62 = experiment: Growth inhibition of human HOP62 cells after 48 hrs by sulforhodamine B assay; settings: HOP-62, 48 h
BT-549 = experiment: Growth inhibition of human BT549 cells after 48 hrs by sulforhodamine B assay; settings: BT-549, 48 h
SK-MEL-28 = experiment: Growth inhibition of human SK-MEL-28 cells after 48 hrs by sulforhodamine B assay; settings: SK-MEL-28, 48 h
COLO 205 = experiment: Growth inhibition of human COLO205 cells after 48 hrs by sulforhodamine B assay; settings: COLO 205, 48 h
EKVX = experiment: Growth inhibition of human EKVX cells after 48 hrs by sulforhodamine B assay
SW-620 = experiment: Growth inhibition of human SW620 cells after 48 hrs by sulforhodamine B assay; settings: SW-620, 48 h
T47D = experiment: Growth inhibition of human T47D cells after 48 hrs by sulforhodamine B assay
PC-3 = experiment: Growth inhibition of human PC3 cells after 48 hrs by sulforhodamine B assay; settings: PC-3, 48 h
HCT-116 = experiment: Growth inhibition of human HCT116 cells after 48 hrs by sulforhodamine B assay; settings: HCT-116, 48 h
HCC 2998 = experiment: Growth inhibition of human HCC2998 cells after 48 hrs by sulforhodamine B assay; settings: HCC 2998, 48 h
SK-OV-3 = experiment: Growth inhibition of human SKOV3 cells after 48 hrs by sulforhodamine B assay; settings: SK-OV-3, 48 h
RXF 393 = experiment: Growth inhibition of human RXF393 cells after 48 hrs by sulforhodamine B assay; settings: RXF 393, 48 h
SNB-75 = experiment: Growth inhibition of human SNB75 cells after 48 hrs by sulforhodamine B assay; settings: SNB-75, 48 h
[2] = read-out: pLC50 (the source's name) (converted)

Q: Which results are given for `COc1cc(/C=C/c2cc3c(c(SC)c2)O[C@]2(C)CC[C@@H](O)C(C)(C)[C@H]2C3)cc(O)c1C/C=C(\C)CCC=C(C)C`?
A: GI50 (K562): 4.27 µM; LC50 (K562): > 100 µM; TGI (K562; read-out: pTGI (converted)): > 100 µM; GI50 (HCT-15): 2.95 µM; LC50 (HCT-15): 72.4 µM; TGI (HCT-15; read-out: pTGI (converted)): 8.91 µM; GI50 (RPMI-8226): 2.34 µM; LC50 (RPMI-8226): > 100 µM; TGI (RPMI-8226; read-out: pTGI (converted)): 8.91 µM; GI50 (KM12): 4.27 µM; LC50 (KM12): 83.2 µM; TGI (KM12; read-out: pTGI (converted)): 20.4 µM; GI50 [1]: 2.4 µM; CC50 [1, 2]: > 100 µM; TGI ([1]; read-out: pTGI (converted)): 19.5 µM; GI50 (UO-31): 8.91 µM; LC50 (UO-31): > 100 µM; TGI (UO-31; read-out: pTGI (converted)): > 100 µM; GI50 (CCRF-CEM): 5.62 µM; LC50 (CCRF-CEM): > 100 µM; TGI (CCRF-CEM; read-out: pTGI (converted)): > 100 µM; GI50 (OVCAR-5): 22.9 µM; LC50 (OVCAR-5): > 100 µM; TGI (OVCAR-5; read-out: pTGI (converted)): 57.5 µM; LC50 (A549): > 100 µM; GI50 (A549; read-out: GI50): 6.03 µM; GI50 (A549; read-out: pGI50 (converted)): 6.03 µM; TGI (A549; read-out: pTGI (converted)): 52.5 µM; LC50 (SF-295): > 100 µM; GI50 (SF-295; read-out: GI50): 3.8 µM; GI50 (SF-295; read-out: pGI50 (converted)): 3.02 µM; TGI (SF-295; read-out: pTGI (converted)): 25.1 µM; GI50 (NCI-H322M): 51.3 µM; LC50 (NCI-H322M): > 100 µM; TGI (NCI-H322M; read-out: pTGI (converted)): > 100 µM; GI50 (NCI-H522): 12 µM; LC50 (NCI-H522): 93.3 µM; TGI (NCI-H522; read-out: pTGI (converted)): 33.1 µM; GI50 (NCI-H23): 11.5 µM; LC50 (NCI-H23): > 100 µM; TGI (NCI-H23; read-out: pTGI (converted)): 36.3 µM; GI50 (NCI-H226): 15.1 µM; LC50 (NCI-H226): > 100 µM; TGI (NCI-H226; read-out: pTGI (converted)): 39.8 µM; GI50 (U-251): 5.01 µM; LC50 (U-251): 85.1 µM; TGI (U-251; read-out: pTGI (converted)): 24 µM; GI50 (HL-60(TB)): 5.13 µM; CC50 (HL-60(TB); [2]): > 100 µM; TGI (HL-60(TB); read-out: pTGI (converted)): 36.3 µM; GI50 (NCI-H460): 3.47 µM; LC50 (concentration killing 50% of cells) (NCI-H460): 51.3 µM; TGI (NCI-H460; read-out: pTGI (converted)): 13.8 µM; GI50 (ACHN): 10.7 µM; LC50 (ACHN): > 100 µM; TGI (ACHN; read-out: pTGI (converted)): > 100 µM; GI50 (SF-268): 7.41 µM; LC50 (SF-268): > 100 µM; TGI (SF-268; read-out: pTGI (converted)): 61.7 µM; GI50 (HOP-62): 12 µM; LC50 (HOP-62): 79.4 µM; TGI (HOP-62; read-out: pTGI (converted)): 30.9 µM; GI50 (BT-549): 18.6 µM; LC50 (BT-549): > 100 µM; TGI (BT-549; read-out: pTGI (converted)): > 100 µM; GI50 (SK-MEL-28): 12.3 µM; CC50 (SK-MEL-28; [2]): > 100 µM; TGI (SK-MEL-28; read-out: pTGI (converted)): 34.7 µM; GI50 (COLO 205): 1.35 µM; LC50 (COLO 205): 7.08 µM; TGI (COLO 205; read-out: pTGI (converted)): 3.09 µM; GI50 (EKVX): 40.7 µM; LC50 (50% lethal concentration) (EKVX): > 100 µM; TGI (EKVX; read-out: pTGI (converted)): > 100 µM; GI50 (SW-620): 6.76 µM; LC50 (SW-620): 50.1 µM; TGI (SW-620; read-out: pTGI (converted)): 20.9 µM; GI50 (T47D): 14.5 µM; LC50 (T47D): > 100 µM; TGI (T47D; read-out: pTGI (converted)): 67.6 µM; GI50 (PC-3): 6.03 µM; CC50 (PC-3; [2]): > 100 µM; TGI (PC-3; read-out: pTGI (converted)): 51.3 µM; GI50 (HCT-116): 6.46 µM; LC50 (HCT-116): 53.7 µM; TGI (HCT-116; read-out: pTGI (converted)): 20.9 µM; GI50 (HCC 2998): 12 µM; LC50 (HCC 2998): > 100 µM; TGI (HCC 2998; read-out: pTGI (converted)): 38.9 µM; GI50 (SK-OV-3): 7.94 µM; LC50 (SK-OV-3): > 100 µM; TGI (SK-OV-3; read-out: pTGI (converted)): 43.7 µM; GI50 (RXF 393): 1.55 µM; LC50 (50% lethal concentration) (RXF 393): 17.8 µM; TGI (RXF 393; read-out: pTGI (converted)): 4.47 µM; GI50 (SNB-75): 3.8 µM; LC50 (SNB-75): > 100 µM; TGI (SNB-75; read-out: pTGI (converted)): 33.1 µM

From ChEMBL document CHEMBL1926642, “Relevance of the C-5 position to schweinfurthin induced cytotoxicity” (2011)
